Measurements: ChEMBL document CHEMBL4138180, “neo-Clerodane Diterpenoids from Salvia polystachya Stimulate the Expression of Extracellular Matrix Components in Human Dermal Fibroblasts” (2017)
Active and inactive are the calls of the source. The rule behind the calls is not given here.

What was measured:
Escherichia coli = assay: Antibacterial activity against Escherichia coli at 0.5 to 8 ug after 18 hrs by agar disc diffusion method; format: functional, organism-based
Procedure, shortened: (§1)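 Bacteria suspended in saline at 10^8 CFU mL−1; 0.1 mL spread on nutrient agar (pH 6.8). Filter-paper disks carrying 8, 4, 2, 1 and 0.5 μg of compound (in DMSO) placed on the plates. Incubated aerobically at 37 °C for 18 h. Inhibition zone measured by caliper. Ampicillin and DMSO disks served as controls.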

NHDF [1] = assay: Upregulation of […] mRNA expression in HDF at 0.28 to 27.9 uM after 48 hrs by RT-PCR analysis relative to control; format: functional, Homo sapiens
Procedure, shortened: (§2)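 Normal human dermal fibroblasts from plastic-surgery biopsies, collagenase-disaggregated, grown in L15 Leibovitz with 10% FBS and penicillin/streptomycin at 37 °C. At 70% confluence refed with medium containing 0.26−0.29, 2.56−2.93 or 25.6−29.3 μM compound for 48 h. Total RNA, oligo-dT RT-PCR, 30 cycles, agarose gel band densitometry normalized to GAPDH. Fold versus basal-medium control, mean ± SD, one-way ANOVA.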

Nakaseomyces glabratus = assay: Antifungal activity against Candida glabrata CBS 138 at 0.5 to 8 ug after 24 hrs by agar disc diffusion method; format: functional, organism-based
Procedure, shortened: (§3)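 Qualitative disk diffusion on potato dextrose agar. Fungal inoculum at a final 10^5 CFU mL−1. Disks carried 8, 4, 2, 1 and 0.5 μg of compound in DMSO. Incubated aerobically at 37 °C for 24 h. Growth-inhibition zone measured by caliper. Amphotericin B and DMSO disks served as controls.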

Bacillus sp. = assay: Antibacterial activity against Bacillus sp. at 0.5 to 8 ug after 18 hrs by agar disc diffusion method; format: functional, organism-based; procedure, shortened: as §1
NHDF [2] = assay: Upregulation of COL5A1 mRNA expression in HDF at 0.28 uM after 48 hrs by RT-PCR analysis relative to control; format: functional, Homo sapiens; procedure, shortened: as §2
NHDF [3] = assay: Upregulation of elastin mRNA expression in HDF at 0.28 to 27.9 uM after 48 hrs by RT-PCR analysis relative to control; format: functional, Homo sapiens; procedure, shortened: as §2
NHDF [4] = assay: Inhibition of elastin mRNA expression in HDF at 0.28 to 27.9 uM after 48 hrs by RT-PCR analysis; format: functional, cell-based; details: Homo sapiens; procedure, shortened: as §2
NHDF [5] = assay: Upregulation of COL1A1 mRNA expression in HDF at 0.28 uM after 48 hrs by RT-PCR analysis relative to control; format: functional, Homo sapiens; procedure, shortened: as §2
Candida albicans = assay: Antifungal activity against Candida albicans ATCC 10235 at 0.5 to 8 ug after 24 hrs by agar disc diffusion method; format: functional, organism-based; procedure, shortened: as §3
NHDF [6] = assay: Upregulation of elastin mRNA expression in HDF at 0.29 to 29.3 uM after 48 hrs by RT-PCR analysis relative to control; format: functional, Homo sapiens
Procedure, shortened: (§4)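 Primary dermal fibroblasts from surgical biopsies, collagenase-dissociated and grown in L15 with 10% FBS at 37 °C. Total RNA (1 μg) was reverse-transcribed with oligo dT. PCR ran 30 cycles and products were run on 1.5% agarose. Bands were quantified and normalized to GAPDH, giving fold over the basal-medium control as mean ± SD, with one-way ANOVA.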

NHDF [7] = assay: Upregulation of […] mRNA expression in HDF at 2.93 uM after 48 hrs by RT-PCR analysis relative to control; format: functional, Homo sapiens; procedure, shortened: as §4
NHDF [8] = assay: Upregulation of […] mRNA expression in HDF at 0.29 uM after 48 hrs by RT-PCR analysis relative to control; format: functional, Homo sapiens; procedure, shortened: as §4
NHDF [9] = assay: Upregulation of COL1A1 mRNA expression in HDF at 0.29 to 29.3 uM after 48 hrs by RT-PCR analysis; format: functional, cell-based; details: Homo sapiens; procedure, shortened: as §4
NHDF [10] = assay: Inhibition of elastin mRNA expression in HDF at 0.29 to 29.3 uM after 48 hrs by RT-PCR analysis; format: functional, cell-based; details: Homo sapiens; procedure, shortened: as §4
NHDF [11] = assay: Upregulation of COL5A1 mRNA expression in HDF at 2.93 uM after 48 hrs by RT-PCR analysis relative to control; format: functional, Homo sapiens; procedure, shortened: as §4
NHDF [12] = assay: Upregulation of elastin mRNA expression in HDF at 100 uM after 48 hrs by RT-PCR analysis; format: functional, cell-based; details: Homo sapiens
Procedure, shortened: (§5)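 Positive control: ascorbic acid at 100 μM in basal medium (L15 Leibovitz, 10% FBS, antibiotics) added to normal human dermal fibroblasts at 70% confluence, 48 h, 37 °C. Total RNA reverse-transcribed with oligo dT, PCR 30 cycles, bands on 1.5% agarose quantified and normalized to GAPDH mRNA. Mean ± SD versus basal-medium control, one-way ANOVA.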

NHDF [13] = assay: Upregulation of COL1A1 mRNA expression in HDF at 100 uM after 48 hrs by RT-PCR analysis; format: functional, cell-based; details: Homo sapiens; procedure, shortened: as §5
NHDF [14] = assay: Upregulation of COL1A1 mRNA expression in HDF at 29.2 uM after 48 hrs by RT-PCR analysis relative to control; format: functional, Homo sapiens; procedure, shortened: as §2
NHDF [15] = assay: Upregulation of elastin mRNA expression in HDF at 0.29 to 29.2 uM after 48 hrs by RT-PCR analysis; format: functional, cell-based; details: Homo sapiens; procedure, shortened: as §2
NHDF [16] = assay: Inhibition of elastin mRNA expression in HDF at 0.29 to 29.2 uM after 48 hrs by RT-PCR analysis; format: functional, cell-based; details: Homo sapiens; procedure, shortened: as §2

SMILES: C[C@@H]1[C@H]2C[C@@]34COC(=O)[C@H]3C[C@H]3O[C@H]3[C@H]4[C@@]13C[C@H](c1ccoc1)O[C@H]3O2
- Activity (Escherichia coli): inactive
- fold change (FC) (NHDF [1]): 2.1 - 2.5
- Activity (Nakaseomyces glabratus): inactive
- Activity (Bacillus sp.): inactive
- fold change (FC) (NHDF [2]): 2.2
- fold change (FC) (NHDF [3]): 2.7 - 3.2
- inhibition (NHDF [4]): inactive
- fold change (FC) (NHDF [5]): 1.6
- Activity (Candida albicans): inactive

SMILES: C[C@]12C[C@H](c3ccoc3)OC(=O)[C@H]1CC[C@@]13COC(=O)C1=CC=C[C@H]32
- fold change (FC) (NHDF [6]): 2.1 - 3.4
- Activity (Escherichia coli): inactive
- Activity (Nakaseomyces glabratus): inactive
- fold change (FC) (NHDF [7]): 3.4
- Activity (Bacillus sp.): inactive
- fold change (FC) (NHDF [8]): 2.5
- Activity (NHDF [9]): inactive
- inhibition (NHDF [10]): inactive
- fold change (FC) (NHDF [11]): 2.5
- Activity (Candida albicans): inactive

SMILES: O=C1O[C@H]([C@@H](O)CO)C(O)=C1O
- Activity (NHDF [12]): Active
- Activity (NHDF [13]): Active

SMILES: C[C@@H]1[C@H]2C[C@@]34COC(=O)[C@H]3CC=C[C@H]4[C@@]13C[C@H](c1ccoc1)O[C@H]3O2
- fold change (FC) (NHDF [14]): 1.6
- Activity (NHDF [15]): Active
- inhibition (NHDF [16]): inactive
